The text below walks through data of ChEMBL document CHEMBL4004831, “Naphthalene diimide-polyamine hybrids as antiproliferative agents: Focus on the architecture of the polyamine chains” (Eur J Med Chem, 2017).

The test system of assay [1] is UACC-257. Kind of assay: Growth inhibition of human UACC257 cells incubated for 48 hrs by sulforhodamine B assay. Format: functional. As to conditions: UACC-257, 48 h. (Sulforhodamine B stains cellular protein and so reports cell mass.)
Assay [2] relates to SN12C. Kind of assay: Growth inhibition of human SN12C cells incubated for 48 hrs by sulforhodamine B assay. It counts as functional.
The subject of assay [3] is SK-MEL-28. Kind of assay: Growth inhibition of human SK-MEL-28 cells incubated for 48 hrs by sulforhodamine B assay. Format: functional. As to conditions: SK-MEL-28, 48 h.
Assay [4] relates to EKVX. The assay is described as follows: Growth inhibition of human EKVX cells incubated for 48 hrs by sulforhodamine B assay. Format: functional.
Assay [5] concerns U-251. The assay is described as follows: Growth inhibition of human U251 cells incubated for 48 hrs by sulforhodamine B assay. As to conditions: U-251, 48 h. Format: functional.
Assay [6] concerns SNB-75. The assay is described as follows: Growth inhibition of human SNB75 cells incubated for 48 hrs by sulforhodamine B assay. Format: functional. As to conditions: SNB-75, 48 h.
For assay [7], the system named is HCT-116. The assay is described as follows: Growth inhibition of human HCT116 cells incubated for 48 hrs by sulforhodamine B assay. Format: functional. As to conditions: HCT-116, 48 h.
Assay [8] relates to Malme-3M. The assay is described as follows: Growth inhibition of human MALME-3M cells incubated for 48 hrs by sulforhodamine B assay. Format: functional.
The subject of assay [9] is LOX IMVI. The assay is described as follows: Growth inhibition of human LOXIMVI cells incubated for 48 hrs by sulforhodamine B assay. Format: functional.
Assay [10] is described as follows: Stabilization of 5'Dabcyl/3'FAM labeled duplex DNA (unknown origin) assessed as increase in melting temperature at 2.5 uM pretreated for 5 mins at 30 degreeC followed by 5 mins incubation at 95 degreeC by fluorescence assay. Put shortly: (§1)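 FRET melting in LiP buffer (10 mM LiOH, 50 mM KCl, pH 7.0 with H3PO4), ex 488 nm, em 520 nm. Samples were held 5 min at 30 °C, heated at 1 °C/min to 95 °C, held 5 min, then re-annealed. Tm came from first derivatives; ΔTm = shift with ligand at 2.5; at least three runs.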

Assay [11] deals with DNA topoisomerase 2-alpha (Homo sapiens, UniProt P11388). Kind of assay: Inhibition of human topoisomerase-2alpha-mediated relaxation of supercoiled pBR322 DNA after 1 hr by ethidium bromide staining based agarose gel electrophoresis. Summed up: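 Supercoiled pBR322 was incubated with compound (0.5–100) and 1 U human topoisomerase IIα in enzyme buffer for 1 h at 37 °C. Reactions were stopped with Tris/EDTA/NaCl loading buffer (pH 8.0) and run on 1% agarose in TAE with 0.1% SDS (4.9 V/cm, 90 min), then stained with ethidium bromide. IC50 is the concentration reducing relaxation activity by 50%.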
DNA topoisomerase 2-alpha, sequence (P11388 whole entry): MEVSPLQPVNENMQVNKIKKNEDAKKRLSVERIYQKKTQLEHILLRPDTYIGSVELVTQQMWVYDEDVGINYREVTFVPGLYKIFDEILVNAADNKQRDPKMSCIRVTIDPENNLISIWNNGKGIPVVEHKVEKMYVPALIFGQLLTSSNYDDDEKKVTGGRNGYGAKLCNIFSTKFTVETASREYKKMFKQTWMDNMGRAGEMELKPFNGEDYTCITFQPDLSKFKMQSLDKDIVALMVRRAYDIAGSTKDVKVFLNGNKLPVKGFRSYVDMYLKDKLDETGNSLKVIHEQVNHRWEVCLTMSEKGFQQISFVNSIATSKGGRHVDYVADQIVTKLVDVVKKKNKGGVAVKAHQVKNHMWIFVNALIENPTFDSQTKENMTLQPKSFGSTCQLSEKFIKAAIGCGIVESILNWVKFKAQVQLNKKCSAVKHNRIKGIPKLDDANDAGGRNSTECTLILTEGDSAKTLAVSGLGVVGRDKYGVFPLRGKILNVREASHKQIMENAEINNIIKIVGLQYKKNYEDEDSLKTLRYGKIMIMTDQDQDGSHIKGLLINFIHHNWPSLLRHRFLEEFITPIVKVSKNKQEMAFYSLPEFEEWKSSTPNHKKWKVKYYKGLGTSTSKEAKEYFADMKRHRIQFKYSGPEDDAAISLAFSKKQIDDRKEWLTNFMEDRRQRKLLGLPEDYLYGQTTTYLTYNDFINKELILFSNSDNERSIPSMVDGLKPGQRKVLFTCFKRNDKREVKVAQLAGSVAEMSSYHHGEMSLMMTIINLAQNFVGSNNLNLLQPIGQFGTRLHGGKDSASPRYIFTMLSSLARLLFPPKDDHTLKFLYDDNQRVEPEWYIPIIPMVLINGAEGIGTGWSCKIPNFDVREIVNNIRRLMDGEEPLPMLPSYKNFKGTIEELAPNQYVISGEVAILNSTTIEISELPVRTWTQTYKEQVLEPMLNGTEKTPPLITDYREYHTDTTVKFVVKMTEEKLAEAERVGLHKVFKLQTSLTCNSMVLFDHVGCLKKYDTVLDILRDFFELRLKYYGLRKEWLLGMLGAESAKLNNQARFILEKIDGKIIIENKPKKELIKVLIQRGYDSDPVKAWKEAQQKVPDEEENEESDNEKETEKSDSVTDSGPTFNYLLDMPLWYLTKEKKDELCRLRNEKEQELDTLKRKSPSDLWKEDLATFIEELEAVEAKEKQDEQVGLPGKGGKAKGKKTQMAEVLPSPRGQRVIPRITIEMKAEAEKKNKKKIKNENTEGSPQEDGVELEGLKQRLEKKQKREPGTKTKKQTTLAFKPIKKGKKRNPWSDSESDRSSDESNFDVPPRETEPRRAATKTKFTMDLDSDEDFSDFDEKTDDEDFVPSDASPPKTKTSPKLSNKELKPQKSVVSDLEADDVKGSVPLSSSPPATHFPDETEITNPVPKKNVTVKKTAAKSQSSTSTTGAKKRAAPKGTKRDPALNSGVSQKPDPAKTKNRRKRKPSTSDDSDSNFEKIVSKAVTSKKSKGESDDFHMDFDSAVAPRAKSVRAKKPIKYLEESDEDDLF

The test system of assay [12] is MCF7. The assay is described as follows: Growth inhibition of human MCF7 cells incubated for 48 hrs by sulforhodamine B assay. As to conditions: MCF7, 48 h. It counts as functional.
The subject of assay [13] is Thermus aquaticus. The assay is described as follows: Inhibition of Thermus aquaticus DNA polymerase-mediated amplification of fragment of pBR322 by PCR. Summed up:
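PCR amplification of a pBR322 fragment by Taq polymerase with increasing compound (0.25–40) for 25 cycles: 94 °C, 58 °C and 72 °C, 30 s each. Products were run on 2% agarose in 0.5X TBE (4.2 V/cm, 1.5 h) and stained with ethidium bromide. IC50 is the concentration halving activity; MIC is the lowest concentration that suppresses activity.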

For assay [14], the species on record is Homo sapiens. Kind of assay: Stabilization of 5'Dabcyl/3'FAM labeled human telomeric sequence G-quadruplex DNA assessed as increase in melting temperature at 2.5 uM pretreated for 5 mins at 30 degreeC followed by 5 mins incubation at 95 degreeC by fluorescence assay. Put shortly: as §1
Assay [15] concerns OVCAR-5. Kind of assay: Growth inhibition of human OVCAR5 cells incubated for 48 hrs by sulforhodamine B assay. As to conditions: OVCAR-5, 48 h. Format: functional.
Assay [16] relates to SK-MEL-2. The assay is described as follows: Growth inhibition of human SK-MEL-2 cells incubated for 48 hrs by sulforhodamine B assay. Format: functional. As to conditions: SK-MEL-2, 48 h.

The structures appear in SMILES notation. Converted amounts (≈) assume the structure as drawn.

With `COc1ccccc1CNCCCN1C(=O)c2ccc3c4c(ccc(c24)C1=O)C(=O)N(CCCNCCCCNCCCN)C3=O`, the GI50 (usually the concentration at which growth is held to half of that of the control) is 0.176 µM in assay [1]; 0.319 µM in assay [2]; 0.39 µM in assay [3]; 1.4 µM in [4]; 0.328 µM in [5]; 0.752 µM in assay [6]. Besides, the GI50 in [7] was found to be 0.315 µM; in [8], 0.241 µM; in assay [9], 0.3 µM; in assay [12], 0.2 µM; in [15] it was 2.03 µM; in [16], 0.229 µM. Moreover, the ΔTm (as a rule, the change in melting temperature against a reference sample) was found to be 6.7 °C in assay [10] and 21.4 °C in assay [14]. Besides, the IC50 (commonly the concentration at which inhibition is half-maximal) in [11] stood at 2.2 µM. Moreover, the MIC in assay [13] was 0.25 µM (≈ 0.157 µg/mL).
Take `CNCCCNCCCN1C(=O)c2ccc3c4c(ccc(c24)C1=O)C(=O)N(CCCNCc1ccccc1OC)C3=O`: the GI50 in [1] is 1.35 µM; in assay [2], 1.46 µM; in assay [3], 1.01 µM; in assay [5] it was 1.61 µM; in assay [6], 1.11 µM; in [7], 0.27 µM. In addition, the GI50 in [8] came out at 0.633 µM; in assay [9], 1.52 µM; in [12], 0.512 µM; in assay [15], 1.25 µM; in assay [16], 1.75 µM. In addition, the ΔTm was found to be 9.5 °C in assay [10] and 18 °C in [14].
Consider `COc1ccccc1CNCCCN1C(=O)c2ccc3c4c(ccc(c24)C1=O)C(=O)N(CCCOCCCCOCCCN)C3=O`, for which the GI50 in [1] turned out to be 0.283 µM; in assay [2] it was 0.918 µM; in assay [3], 1.59 µM; in assay [4] it was 1.18 µM; in assay [5], 1.24 µM; in assay [6], 1.79 µM. The GI50 in assay [7] turned out to be 0.344 µM; in [8] it was 0.248 µM; in assay [9] it was 0.76 µM; in assay [12], 0.333 µM; in assay [15], 1.89 µM; in [16] it was 1.83 µM. The ΔTm was determined as 1.5 °C in [10] and 12.9 °C in assay [14]. For the same compound, in assay [11], the IC50 turned out to be 5.5 µM. This compound yielded an MIC in assay [13] of 1 µM (≈ 0.631 µg/mL).
With `CNCCCNCCCCNCCCN1C(=O)c2ccc3c4c(ccc(c24)C1=O)C(=O)N(CCCNCc1ccccc1OC)C3=O`, the GI50 in assay [1] turned out to be 1.25 µM; in assay [2], 2.95 µM; in assay [3], 1.4 µM; in [5], 3.24 µM; in assay [6], 1.05 µM; in assay [7], 2.04 µM. Further, the GI50 came out at 0.939 µM in [8]; 3.03 µM in assay [9]; 2.77 µM in [12]; 5.35 µM in assay [15]; 4.46 µM in assay [16]. Also, the thermal shift (ΔTm) in assay [10] is 17.1 °C; in [14], 26.1 °C.
As to `COc1ccccc1CNCCCN1C(=O)c2ccc3c4c(ccc(c24)C1=O)C(=O)N(CCCN)C3=O`, the GI50 came to 0.424 µM in assay [1]; 1.17 µM in assay [2]; 1.73 µM in [3]; 1.59 µM in assay [5]; 1.58 µM in assay [6]; 0.394 µM in assay [7]. Besides, the GI50 turned out to be 0.366 µM in assay [8]; 0.526 µM in [9]; 0.302 µM in [12]; 1.95 µM in assay [15]; 1.44 µM in assay [16]. The ΔTm in assay [10] came to 6.7 °C; in assay [14], 1.4 °C.
For the compound `COc1ccccc1CNCCCN1C(=O)c2ccc3c4c(ccc(c24)C1=O)C(=O)N(CCCNCCNCCCN)C3=O`, the GI50 in assay [1] turned out to be 2.53 µM; in assay [2], 2.09 µM; in assay [3] it was 3.03 µM; in assay [4] it was 4.17 µM; in assay [5], 1.17 µM; in assay [6], 3.07 µM. For the same compound, the GI50 was 0.717 µM in [7]; 1.61 µM in [8]; 2.1 µM in assay [9]; 0.422 µM in assay [12]; 5.24 µM in assay [15]; 2.67 µM in assay [16]. For the same compound, the figures for the ΔTm in assay [10] and in assay [14] were 10.4 °C and 22 °C, respectively.
